Screening data as filed in PubChem.
Most compounds without a hit are left out; they make up all but 2.2% or so of the library.
Ecoli rRNA inh: inhibitors of bacterial rRNA selective over humanized ribosomes. E. coli WT GFP vs humanized-ribosome RFP mutants, fluorescence, 24 h; hits give low values; DMSO median 0, no signal -100. GFP signal change (wild-type ribosome), % (test concentration not listed). hit rate 1.6% among 350,000;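 active = significant combined selectivity score with lowered wild-type GFP, culture density cut under 30%, mutant RFP and density less affected; inactive = any of these conditions unmet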
Env fusion inh: blocks HIV Env-driven cell-cell fusion; HeLa-JRFL Env/CEM21 cell fusion, luciferase; inhibition, % at 12.3 µM; hit rate 1.1% among 360,000;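 active = mean replicate inhibition score of at least 50 and every replicate individually at or above 50; inconclusive = only one of the two criteria met; inactive = mean below 50 and not all replicates reaching 50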;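 also: 0% = plate neutral controls and 100% = maraviroc near 300 nM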
FN deposition inh: fibronectin deposition inhibition; AH1F fibroblasts, Alexa488-fibronectin deposition fluorescence, overnight; inhibition, % at 12.6 µM; AID 743247; hit rate 0.086% among 350,000;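 active = mean inhibition across replicates of 30% or more, regardless of how many single replicates reach that level; inconclusive = mean under 30% yet at least half of replicates reach 30%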;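 also: positive control wells lacked labelled fibronectin entirely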
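Material: AH1F fibroblast monolayer depositing Alexa488-labelled fibronectin into matrix | Input: 10000 AH1F cells/well | Medium: DMEM plus 2% serum, read in PBS | Reagent: Alexa488-fibronectin, 24 nM final in well | Compound dosing: One dose per compound, pinned | Schedule: 1 h adhesion, overnight exposure | Measured by: Fluorescence at 485 nm excitation, 525 nm emission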
PvdQ inh: blocks Pseudomonas aeruginosa PvdQ acylase activity; purified PvdQ acylase, fluorescence plate reader; inhibition, % at 10 µM; hit rate 0.063% among 340,000; AID 488965; in the data active = inhibition above about 30%, passing the limit was not always enough; inconclusive = no clear call, values can overlap the other calls;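 also: 0% = vehicle neutral wells and 100% = reference inhibitor wells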
PDI turbidity: PDI (human) enzyme inhibition; P07237; PDI insulin aggregation turbidity, A650, 90 min; inhibition, % at 10 µM; hit rate 0.052% among 350,000; AID 588391;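 active = mean inhibition across replicates of 30% or more, whatever share of single replicates reach that level; inconclusive = mean inhibition below 30% while every single replicate reaches 30%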
Target sequence (P07237 whole entry, looked up): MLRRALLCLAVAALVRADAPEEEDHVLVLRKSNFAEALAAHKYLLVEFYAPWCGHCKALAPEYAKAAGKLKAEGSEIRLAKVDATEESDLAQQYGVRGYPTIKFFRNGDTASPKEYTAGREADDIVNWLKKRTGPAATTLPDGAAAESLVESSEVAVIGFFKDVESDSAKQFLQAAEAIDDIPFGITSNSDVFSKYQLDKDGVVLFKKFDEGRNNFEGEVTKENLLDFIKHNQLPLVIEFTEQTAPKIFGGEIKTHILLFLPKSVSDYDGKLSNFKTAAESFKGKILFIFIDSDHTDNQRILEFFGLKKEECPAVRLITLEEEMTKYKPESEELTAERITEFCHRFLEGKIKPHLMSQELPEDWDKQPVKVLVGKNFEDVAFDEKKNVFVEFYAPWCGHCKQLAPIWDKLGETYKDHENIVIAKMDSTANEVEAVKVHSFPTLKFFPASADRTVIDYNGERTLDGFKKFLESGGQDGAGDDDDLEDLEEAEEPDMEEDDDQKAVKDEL
ERp5 block: blocks human ERp5 reductase activity on insulin | Q15084 | ERp5 insulin aggregation, absorbance 650 nm, 90 min | inhibition, % at 9.99 µM | hit rate 0.05% among 350,000 | AID 651711;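 active = mean replicate inhibition above about 25%, with every replicate also reaching it, limit read from the data, passing the limit was not always enough; inconclusive = only one of those two criteria met; inactive = neither criterion met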
AID977621: wild-type E. coli growth inhibition versus H69 humanized strain – H69 mutant RFP, wild-type GFP, cherry-pick, dose response. shares compounds with Ecoli rRNA inh. fluorescence, 24 h. activity change, negative = inhibition at 50 µM. 1,900 tested, under 10 active. AID 977621;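 active = Wild-type ribosome reporter drop at least double the humanized mutant ribosome reporter drop, growth loss under a set limit; inconclusive = no clear call, values can overlap the other calls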;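 also: wild-type GFP and H69 mutant RFP strains grown together 50/50 in each well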
AID977628: growth of wild-type and h24-humanized E. coli strains – h24 mutant RFP vs wild-type GFP, cherry-pick, dose response; shares compounds with Ecoli rRNA inh; E. coli WT GFP strain growth, fluorescence, 24 h; activity change, negative = inhibition at 50 µM; 1,900 tested, under 10 active;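 active = compound lowering the normal-ribosome reporter at least twice as much as the humanized-ribosome reporter, growth loss under a set limit; inconclusive = no clear call, values can overlap the other calls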;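 also: wild-type GFP and h24 humanized RFP strains co-cultured 1 to 1 per well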
* = called active by the depositor; ? = inconclusive; · = not tested or not shown; ! = not active in a repeat; [ ] = another dose, or the depositor's remark.

SMILES	Ecoli rRNA inh	Env fusion inh	FN deposition inh	PvdQ inh	PDI turbidity	ERp5 block	AID977621	AID977628
COc1ccccc1CN1Cc2ccccc2Oc2ccccc2S1(=O)=O	-27*	-3	5	·	·	-9	?	·
O=C(Nc1cc(F)ccc1F)N1CCCCN2[C@@H](CO)[C@H](c3ccc(-c4ccncc4)cc3)[C@@H]2C1	-19*	·	·	·	·	2	-14	·
CC(=O)N(C)C[C@H]1Oc2ccc(N(C)C)cc2CC(=O)N(C)C[C@@H]1C	1	·	-6	·	·	·	·	·
COc1ccc(NS(=O)(=O)c2cc(NC(=O)CNC(=O)c3cccc(OC)c3)ccc2C)cc1	-25*	-4	·	-11	-29	7	-16	·
O=C(C[C@H]1CC[C@H](NC(=O)Nc2cc(F)ccc2F)[C@@H](CO)O1)NCCCN1CCOCC1	3	0[16.7 µM]	-2	·	·	5	·	·
CC(=O)C1=C(O)C(=O)N(c2ccc(Br)cc2)C1c1ccc(Br)cc1 (stereo unspecified)	-14	-6	-3	-9	-7	1	·	·
C[C@H](NC(=O)N(C)C[C@H]1OCc2ccccc2-c2ccccc2C(=O)N([C@H](C)CO)C[C@H]1C)c1ccccc1	-1	-26[16.7 µM]	-9	·	·	1	·	·
COCc1cn(CC[C@@H]2CC[C@H](NC(=O)Nc3ccc(Cl)cc3)[C@@H](CO)O2)nn1	1	13[16.7 µM]	·	·	·	2	·	·
CNC(=O)/C(C#N)=C/c1c(N(Cc2ccccc2)Cc2ccccc2)nc2c(C)cccn2c1=O	·	·	3	7	8	·	·	·
Cc1cc(NC(=O)CCCn2cc([N+](=O)[O-])cn2)n(Cc2ccc(F)cc2)n1	-23*	4	-2	0	-2	1	0.39	?
C[C@H]1CN([C@@H](C)CO)C(=O)c2cc(-c3ccccc3)cnc2O[C@H]1CN(C)C(=O)c1cccc(F)c1	5	0[16.7 µM]	-2	·	·	·	·	·
COc1ccc(NC(=O)CSc2nnc(Cc3ccccc3)o2)c(OC)c1	-24*	·	·	-9	12	3	-23	-20
COc1ccc(C#Cc2ccc3c(c2)[C@]2(C(=O)N3)[C@H](C(=O)Nc3nc4ccccc4s3)[C@H]3C(=O)O[C@H](c4ccccc4)[C@H](c4ccccc4)N3[C@@H]2c2ccccc2OCCO)cc1	·	-1[16.7 µM]	·	·	·	2	·	·
C[C@H](CO)N1C[C@H](C)[C@H](CN(C)S(=O)(=O)c2ccccc2)Oc2ccc(NC(=O)Nc3ccc(C(F)(F)F)cc3)cc2C1=O	3	15[16.7 µM]	·	·	·	6	·	·
OC(COc1ccc(Cl)cc1)CN1CCN(c2ccccn2)CC1 (stereo unspecified)	-22*	2	0	-10	1	-2	·	-6.8
OCCN(Cc1ccccc1)Cc1ccc(F)c(F)c1	-23*	·	·	-4	2	-5	-11	-9.4
Cc1cccc(OCc2nnc(SCC(=O)Nc3ncc(C)s3)o2)c1	-34*	0	·	-7	12	1	·	-7.7
CCCC(=O)Nc1sc2c(c1C(=O)Nc1ccccn1)CCCC2	-30*	4	3	6	3	3	-18	-16
CN1c2ccc(C#Cc3cccnc3)cc2[C@@H]2[C@@H](CCN2C(=O)c2cccc(F)c2)[C@H]1CO	-38*	·	6	·	·	·	2.6	·
CC(C)NC(=O)Nc1ccc2c(c1)C(=O)N([C@@H](C)CO)C[C@@H](C)[C@@H](CN(C)S(=O)(=O)c1cccs1)OCCCC[C@@H](C)O2	-4	14[16.7 µM]	2	·	·	-3	·	·
CCOc1ccc(C(C)=O)cc1CN1C(=O)NC2(CCCCCCC2)C1=O	-40*	-3	-6	-6	8	-3	-0.93	-17
C[C@@H]1CN([C@H](C)CO)C(=O)Cc2cc(NS(=O)(=O)c3cn(C)cn3)ccc2O[C@@H]1CN(C)C(=O)Nc1ccc2c(c1)OCO2	3	-18[16.7 µM]	·	·	·	0	·	·
CC1(C(=O)Nc2cccc(C(F)(F)F)c2)Cc2c(-c3cccc(C(F)(F)F)c3)ccnc2O1 (stereo unspecified)	8	15	11	·	9	2	·	·
O=C(Nc1cccc(O)c1)c1cccc(S(=O)(=O)Nc2cccc(O)c2)c1	-16*	8	-1	-9	19	3	-4.3	-3.2
COc1ccc2c3c([nH]c2c1)[C@H](CO)N(C(=O)Nc1ccc(F)cc1)CC31CN(S(=O)(=O)c2cn(C)cn2)C1	-1	-34[16.7 µM]	·	·	·	-2	·	·
SMILES	Ecoli rRNA inh	Env fusion inh	FN deposition inh	PvdQ inh	PDI turbidity	ERp5 block	AID977621	AID977628
CC(C)C#Cc1ccc2c(c1)O[C@@H](CN(C)C(=O)c1cccc(F)c1)[C@H](C)CN([C@H](C)CO)S2(=O)=O	-2	22[16.7 µM]	·	·	·	-1	·	·
C[C@@H](O)C#Cc1ccc2c(c1)O[C@H](CN(C)C(=O)C1CCCCC1)[C@@H](C)CN([C@@H](C)CO)S2(=O)=O	-5	-12[16.7 µM]	·	·	·	8	·	·
O=C(O)c1ccc2c(c1)N(Cc1ccccc1)C(=O)c1ccccc1S2	-24*	-16	0	-7	4	1	-9.8	·
O=C1c2ccccc2CSc2c(O)cccc21	-31*	1	2	·	5	1	-10	-11
COc1ccc2c3c(n(C)c2c1)[C@@H](CO)N(C(=O)c1ccccn1)CC31CCN(C)CC1	9	·	·	·	·	·	·	·
Cc1ccc(S(=O)(=O)N(C)C[C@H]2Oc3c(NC(=O)Nc4ccc(F)cc4)cccc3C(=O)N([C@H](C)CO)C[C@@H]2C)cc1	-2	4[16.7 µM]	·	·	·	2	·	·
O=C(O)c1ccccc1NC(=O)C(c1ccccc1)c1ccccc1	-30*	7	6	18	2	-1	-14	-12
COc1ccccc1CC(=O)NCc1csc(-c2cccs2)n1	-21*	-17	-6	·	7	3	-11	5.7
COCC(=O)Nc1ccc2c(c1)OC[C@H](C)N(C(=O)C1CCCC1)C[C@H](C)[C@H](OC)CN(C)C2=O	1	5[16.7 µM]	-18	·	·	·	·	·
C[C@@H]1CN([C@@H](C)CO)C(=O)c2cc(C#Cc3ccncc3)cnc2O[C@H]1CN(C)S(=O)(=O)c1ccccc1F	-8	28[16.7 µM]	·	·	·	-3	·	·
COc1ccc(CNc2ccc3c(c2)ncn3-c2ccccc2OC)cc1	·	·	·	5	0	·	·	·
Cc1ccc(C(=O)Nc2ccc(C)c(S(=O)(=O)Nc3ccccc3Cl)c2)s1	-32*	·	6	7	-5	-10	-12	?
O=C(C[n+]1ccn(-c2ccccc2)c1)c1ccc([N+](=O)[O-])cc1	-22*	0	7	-1	9	-9	·	-7.8
